Our source for the folding enthalpy and Tm values is the array DNA melting data of Ke et al. (doi:10.1101/2024.01.08.574731).

Data set [1] in a line: folding enthalpy; higher = less favourable; fluorescence melt of hairpins on a sequencing array, two-state fit. The conditions noted are these: sodium 0.088 M. The method in brief: (§1)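 Cy3 signals were normalised both to pre-quench Cy3 and to control constructs. They came from library hairpins carrying annealed Cy3 and quencher oligos on a sequenced MiSeq flow cell, imaged in 50 mM Na-HEPES pH 8.0, 25 mM NaCl, in 2.5 °C steps up to 60 °C. Bootstrapped two-state fits gave melting temperature and folding enthalpy, and four replicates were combined by inverse variance. Fitted temperatures were then raised by 9.35 °C to match UV melts.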

A short description of data set [2]: melting temperature; fluorescence melt of hairpins on a sequencing array, two-state fit, raised by 9.35 °C to match UV melts. The conditions noted are these: sodium 0.088 M. The method in brief: as §1

In the case of GCGAGTCGTCGC ((((....)))), the folding enthalpy in data set [1] is -22.3 kcal/mol. For the same sequence, in data set [2], the Tm is 53.1 °C.
As for GCGAGTGGAAACGCTTGC ((.((.(....).)).)), the folding enthalpy in data set [1] is -22.3 kcal/mol. In data set [2], the Tm was 48.6 °C.
GCGAGTTTCGC ((((...)))): the folding enthalpy in data set [1] is -17.3 kcal/mol. The Tm in data set [2] was determined as 51 °C.
Regarding GCGATAACTCGC ((((....)))), the folding enthalpy in data set [1] is -21.1 kcal/mol. Also, the Tm in data set [2] is 45.9 °C.
Regarding GCGATAATCGC ((((...)))), the folding enthalpy in data set [1] is -20.7 kcal/mol. Also, the Tm in data set [2] was 44.4 °C.
GCGATAATTCGC ((((....)))): the folding enthalpy in data set [1] was -23.5 kcal/mol. The Tm in data set [2] was determined as 48.2 °C.
In the same order, the values of GCGATAGGAAACTATTGC ((.((((....)))).)) are -38.8 kcal/mol and 45.6 °C.
Taken in the same sequence, the figures for GCGATAGTTCGC ((((....)))) were -21.8 kcal/mol and 50.4 °C.
For GCGATATTTCGC ((((....)))), the folding enthalpy in data set [1] was -23.2 kcal/mol. In addition, the Tm in data set [2] was 50.1 °C.
Taken in the same sequence, the figures for GCGATCATTCGC ((((....)))) were -26.6 kcal/mol and 50.7 °C.
Taken in the same sequence, the figures for GCGATCCATCGC ((((....)))) were -27.3 kcal/mol and 57.2 °C.
In the case of GCGATCCCGAAAGGGCGC (((..(((....)))))), the folding enthalpy in data set [1] is -20.6 kcal/mol. In data set [2], the Tm came out at 56.3 °C.
For GCGATCCTCGC ((((...)))), in data set [1], the folding enthalpy was -20.9 kcal/mol. In addition, the Tm in data set [2] turned out to be 50.3 °C.
For the sequence GCGATCGAAAGATAACGC ((((((....)))..))), the folding enthalpy in data set [1] is -26.2 kcal/mol. In addition, the Tm in data set [2] came out at 44.3 °C.
For GCGATCGAAAGATACCGC ((((((....)))..))), in data set [1], the folding enthalpy is -23.8 kcal/mol. The Tm in data set [2] is 37.2 °C.
As for GCGATCGAAAGATCACGC ((((((....)))..))), the folding enthalpy in data set [1] was -21.7 kcal/mol. The Tm in data set [2] came to 48.2 °C.
In the case of GCGATCGAAAGATGTCGC ((((((....)))..))), in data set [1], the folding enthalpy is -22.4 kcal/mol. Further, the Tm in data set [2] worked out at 43 °C.
In the same order, the values of GCGATCGGTCGC ((((....)))) are -31.6 kcal/mol and 48.5 °C.
GCGATCGTCGC ((((...)))): the folding enthalpy in data set [1] is -20.2 kcal/mol. Also, in data set [2], the Tm worked out at 45.9 °C.
Regarding GCGATGATCGC ((((...)))), in data set [1], the folding enthalpy is -22.3 kcal/mol. The Tm in data set [2] was determined as 46 °C.
In the case of GCGATGCCTCGC ((((....)))), in data set [1], the folding enthalpy was -20.5 kcal/mol. For the same sequence, in data set [2], the Tm turned out to be 50.4 °C.
For the sequence GCGATGCGAAAGCATTGC ((.((((....)))).)), the folding enthalpy in data set [1] was -43.9 kcal/mol. Besides, the Tm in data set [2] turned out to be 68.7 °C.
In the same order, the values of GCGATGCGAAAGCCCCGC (((..((....))..))) are -20.5 kcal/mol and 43.9 °C.
For the sequence GCGATGCGTCGC ((((....)))), the folding enthalpy in data set [1] is -20.1 kcal/mol. Besides, in data set [2], the Tm came out at 64.5 °C.
Consider GCGATGGGAAACTGTCGC ((((..(....)..)))), for which the folding enthalpy in data set [1] is -47.3 kcal/mol. Also, the Tm in data set [2] worked out at 49.2 °C.
In the same order, the values of GCGATGGTCGC ((((...)))) are -7.34 kcal/mol and 47.8 °C.
Taken in the same sequence, the figures for GCGATGTGTCGC ((((....)))) were -28.6 kcal/mol and 57 °C.
In the same order, the values of GCGATGTTTCGC ((((....)))) are -22.9 kcal/mol and 51.4 °C.
In the case of GCGATTACGAAAGTACGC (((..(((....)))))), the folding enthalpy in data set [1] is -26 kcal/mol. The Tm in data set [2] stood at 43.4 °C.
In the same order, the values of GCGATTAGTCGC ((((....)))) are -26.7 kcal/mol and 51.4 °C.
In the same order, the values of GCGATTCATCGC ((((....)))) are -30.1 kcal/mol and 58.3 °C.
Taken in the same sequence, the figures for GCGATTCGAAAGAACCGC (((.(((....))).))) were -38.6 kcal/mol and 53.1 °C.
GCGATTCGTCGC ((((....)))): the folding enthalpy in data set [1] is -28.4 kcal/mol. Also, the Tm in data set [2] is 54.5 °C.
In the case of GCGATTGAAAAATCGC ((((((....)))))), the folding enthalpy in data set [1] is -40.7 kcal/mol. Moreover, in data set [2], the Tm stood at 64.8 °C.
Taken in the same sequence, the figures for GCGATTGCTCGC ((((....)))) were -14.3 kcal/mol and 52.5 °C.
As to GCGATTGGAAACGATTGC ((.((.(....).)).)), the folding enthalpy in data set [1] is -26.7 kcal/mol. For the same sequence, the Tm in data set [2] came to 36.4 °C.
In the same order, the values of GCGATTTCGAAAGAACGC (((..(((....)))))) are -24.2 kcal/mol and 36.9 °C.
For the sequence GCGCAACGAAAGTTCGC (((.(((....)))))), the folding enthalpy in data set [1] is -32 kcal/mol. Besides, the Tm in data set [2] turned out to be 54.9 °C.
Taken in the same sequence, the figures for GCGCAAGCGAAAGCTCGC (((..(((....)))))) were -12.8 kcal/mol and 45.7 °C.
